Activity calls are given as the source filed them. No cut-off for these calls is given here.
Key:
MOLM-14 [1] = assay: Anticancer activity against human MOLM-14 cells assessed as cell growth inhibition at 50 nM incubated for 72 hrs by CellTiter-Blue Cell Viability Assay relative to control; type: functional
Outline: (§1)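 Cells plated at 5000/well in RPMI with 10% FBS and penicillin-streptomycin, incubated 24 h at 37 °C, 5% CO2, then exposed to 50 nM compound for 72 h. Viability read by CellTiter-Blue, absorbance at 570 nm 3 h after addition; vehicle and cell-free controls included. Percent growth inhibition given as mean of triplicates.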

[2] = target: T1, Serine/threonine-protein kinase haspin (Homo sapiens) (UniProt Q8TF76); assay: Inhibition of haspin (unknown origin) at 50 nM by ADP Glo kinase assay relative to control
T1 sequence (whole entry): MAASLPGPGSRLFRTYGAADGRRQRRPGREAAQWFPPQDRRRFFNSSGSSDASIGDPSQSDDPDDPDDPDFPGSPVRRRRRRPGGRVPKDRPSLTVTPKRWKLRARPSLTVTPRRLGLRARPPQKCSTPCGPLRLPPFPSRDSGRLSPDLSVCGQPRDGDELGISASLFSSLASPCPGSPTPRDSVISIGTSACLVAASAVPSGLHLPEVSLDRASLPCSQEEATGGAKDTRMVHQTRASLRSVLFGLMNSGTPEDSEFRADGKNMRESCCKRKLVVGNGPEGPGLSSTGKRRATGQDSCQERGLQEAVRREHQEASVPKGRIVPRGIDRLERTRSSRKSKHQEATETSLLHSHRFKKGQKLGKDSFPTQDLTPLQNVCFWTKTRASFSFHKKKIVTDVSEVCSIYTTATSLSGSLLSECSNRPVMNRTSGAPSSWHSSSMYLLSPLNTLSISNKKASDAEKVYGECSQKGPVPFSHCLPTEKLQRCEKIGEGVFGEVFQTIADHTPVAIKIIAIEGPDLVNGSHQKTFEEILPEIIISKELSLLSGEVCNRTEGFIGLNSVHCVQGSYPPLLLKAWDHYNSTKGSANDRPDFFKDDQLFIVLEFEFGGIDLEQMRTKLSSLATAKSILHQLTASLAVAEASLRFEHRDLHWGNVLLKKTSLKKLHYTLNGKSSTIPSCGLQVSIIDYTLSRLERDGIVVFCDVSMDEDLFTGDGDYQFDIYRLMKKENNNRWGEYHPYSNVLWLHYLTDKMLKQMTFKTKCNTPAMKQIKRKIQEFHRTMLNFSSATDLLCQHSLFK
Outline: (§2)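 In-house ADP-Glo assay: 9 ng/µL kinase, 10 µM ATP, 20 µM peptide substrate, 50 nM inhibitor in 25 mM MOPS pH 7.2, 12.5 mM β-glycerophosphate, 25 mM MgCl2, 2 mM EDTA, 0.2 mM DTT, 40 µg/mL BSA. Incubated 3 h, quenched with GLO reagent 40 min, detection reagent 1 h, luminescence read. Percent inhibition, mean of triplicates.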

[3] = target: Receptor-type tyrosine-protein kinase FLT3 (Homo sapiens) (UniProt P36888); assay: Inhibition of FLT3 (unknown origin) at 50 nM by ADP Glo kinase assay relative to control; outline: as §2
MV4-11 [4] = assay: Anticancer activity against human MV4-11 cells assessed as cell growth inhibition at 50 nM incubated for 72 hrs by CellTiter-Blue Cell Viability Assay relative to control; type: functional; outline: as §1
[5] = target: T1, Serine/threonine-protein kinase haspin (Homo sapiens); assay: Inhibition of haspin in human MOLM-14 cells assessed as reduction in histone H3 phosphorylation at Thr3 at 20 nM incubated for 24 hrs by immunoblotting analysis
DNA = assay: Binding affinity to DNA (unknown origin) assessed as DNA intercalation; type: nucleic-acid assay; conditions: Homo sapiens
MV4-11 [6] = assay: Anticancer activity against human MV4-11 cells assessed as reduction in cell proliferation incubated for 72 hrs CellTiter-Blue Cell Viability Assay; type: functional
Outline: (§3)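 Cells grown in RPMI + 10% FBS + penicillin-streptomycin, seeded 5000 per well, left 24 h at 37 °C, 5% CO2, then given graded compound concentrations for 72 h. CellTiter-Blue viability read as absorbance at 570 nm after 3 h; vehicle and cell-free controls. Nonlinear regression gave GI50; points are means of triplicates, confirmed by two scientists on separate days.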

[7] = target: Receptor-type tyrosine-protein kinase FLT3 (Homo sapiens, UniProt P36888, D835Y); assay: Inhibition of FLT3 D835Y mutant (unknown origin)
[8] = target: Receptor-type tyrosine-protein kinase FLT3 (Homo sapiens, UniProt P36888, ITD); assay: Inhibition of FLT3 ITD mutant (unknown origin)
[9] = target: Receptor-type tyrosine-protein kinase FLT3 (Homo sapiens) (UniProt P36888); assay: Inhibition of FLT3 in human MOLM-14 cells assessed as reduction in phosphorylation of FLT3 at 5 to 100 nM incubated for 2 hrs by immunoblotting; type: cell-based; conditions: dose 5-100 nM
Outline: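 MOLM-14 cells exposed to compound at 5, 20 or 100 nM for 2 h, lysed, protein normalized to BSA standard; SDS-PAGE, nitrocellulose transfer, overnight primary antibody, 2 h peroxidase secondary, chemiluminescent detection by CCD. Phospho-FLT3 bands normalized to actin; means of triplicates, SD.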

MOLM-14 [10] = assay: Anticancer activity against human MOLM-14 cells assessed as reduction in cell proliferation incubated for 72 hrs CellTiter-Blue Cell Viability Assay; type: functional; outline: as §3
MOLM-14 [11] = assay: Anticancer activity against human MOLM-14 cells expressing FLT3 F691L mutant assessed as reduction in cell proliferation incubated for 72 hrs CellTiter-Blue Cell Viability Assay; type: functional; outline: as §3
MOLM-14 [12] = assay: Anticancer activity against human MOLM-14 cells expressing FLT3 D835Y mutant assessed as reduction in cell proliferation incubated for 72 hrs CellTiter-Blue Cell Viability Assay; type: functional; outline: as §3

Structure (SMILES) | inhibition [2] [%] | inhibition [3] [%] | Activity (MOLM-14 [1]) [%] | Activity (MV4-11 [4]) [%] | further results
FC(F)(F)c1n[nH]cc1-c1nc2ccc3[nH]ncc3c2c2c1CCCC2 | 39 | 81 | 90 | 92 | –
O=C(NCc1c[nH]cn1)c1ccc(-c2nc3ccc4[nH]ncc4c3c3c2CCCC3)cc1 | 54 | 49 | 67 | 62 | –
O=C(NCc1nnn[nH]1)c1ccc(-c2nc3ccc4[nH]ncc4c3c3c2CCCC3)cc1 | 57 | 51 | 50 | 41 | –
O=C(NCc1nnc[nH]1)c1ccc(-c2nc3ccc4[nH]ncc4c3c3c2CCCC3)cc1 | 57 | 49 | 48 | 52 | –
O=C(NCc1ncc[nH]1)c1ccc(-c2nc3ccc4[nH]ncc4c3c3c2CCCC3)cc1F | 76 | 85 | 80 | 82 | –
O=C(NCCn1ccnc1)c1ccc(-c2nc3ccc4[nH]ncc4c3c3c2CCCC3)cc1 | 33 | 31 | 42 | 35 | –
Cn1ccnc1CNC(=O)c1ccc(-c2nc3ccc4[nH]ncc4c3c3c2CCCC3)cc1 | 26 | 14 | 21 | 25 | –
O=C1c2c(O)ccc(O)c2C(=O)c2c(NCCNCCO)ccc(NCCNCCO)c21 | – | – | – | – | Activity (DNA): Active
O=C(NCCc1ncc[nH]1)c1ccc(-c2nc3ccc4[nH]ncc4c3c3c2CCCC3)cc1 | 78 | 71 | 73 | 69 | –
O=C(NCc1nccs1)c1ccc(-c2nc3ccc4[nH]ncc4c3c3c2CCCC3)cc1 | 68 | 53 | 55 | 60 | –

Further lines, with some results ahead:

inhibition [2] [%] | inhibition [3] [%] | Structure (SMILES) | Activity (MOLM-14 [1]) [%] | Activity (MV4-11 [4]) [%] | further results
53 | 88 | O=C(NCc1ncc[nH]1)c1ccc(-c2nc3ccc4[nH]ncc4c3c3c2CCCC3)c(F)c1 | 87 | 79 | –
41 | 46 | O=C(NCc1cc[nH]c1)c1ccc(-c2nc3ccc4[nH]ncc4c3c3c2CCCC3)cc1 | 39 | 28 | –
11 | 93 | CCc1nc(C(N)=O)c(Nc2ccc(N3CCC(N4CCN(C)CC4)CC3)c(OC)c2)nc1NC1CCOCC1 [GILTERITINIB] | 87 | 91 | inhibition [5]: inactive
77 | 76 | O=C(NCc1ncc[nH]1)c1ccc(-c2nc3ccc4[nH]ncc4c3c3c2CCCC3)cc1 | 84 | 80 | –
97 | 94 | Cc1c[nH]c(CNC(=O)c2ccc(-c3nc4ccc5[nH]ncc5c4c4c3CCCC4)cc2)n1 | 96 | 94 | inhibition [5]: Active; GI50 (MV4-11 [6]): 8.9 nM; IC50 [7]: 0.024 nM; IC50 [8]: 0.121 nM; Activity (DNA): inactive; Activity [9]: Active; GI50 (MOLM-14 [10]): 22.4 nM; GI50 (MOLM-14 [11]): 2.2 nM; GI50 (MOLM-14 [12]): 4.3 nM
